Source: PubChem BioAssay
This is a sample that favours compounds with a hit; in the whole collection about 1.4% have one here.
Rin1-Abl PPI inh: inhibitors of Rin1-Abl protein binding, primary screen, biochemical, TR-FRET; inhibition, % at 7.35 µM; Tyrosine-protein kinase ABL1 (Homo sapiens) + Ras and Rab interactor 1 (Homo sapiens), …; 360,000 tested, 0.4% active; in the data active means inhibition above about 5%, passing the limit was not always enough
UCH37 inh: inhibitors of human UCH37 deubiquitinase, primary screen, biochemical, Ub-AMC cleavage, fluorescence; purified proteasome/UCH37; inhibition, % (no concentration beside the values); 330,000 tested, 0.33% active;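 active means mean inhibition over replicate wells above about 20%, limit read from the data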
Target sequence (Q9Y5K5 whole entry, looked up): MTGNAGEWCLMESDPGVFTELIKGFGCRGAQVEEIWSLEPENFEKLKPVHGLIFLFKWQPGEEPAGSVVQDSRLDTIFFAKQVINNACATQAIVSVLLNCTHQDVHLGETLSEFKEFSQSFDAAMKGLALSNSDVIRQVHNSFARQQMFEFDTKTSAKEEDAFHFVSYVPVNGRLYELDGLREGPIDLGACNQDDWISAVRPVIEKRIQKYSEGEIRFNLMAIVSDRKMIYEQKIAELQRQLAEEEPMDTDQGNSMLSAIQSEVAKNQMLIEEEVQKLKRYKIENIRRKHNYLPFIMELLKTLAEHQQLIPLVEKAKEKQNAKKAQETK
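Material: Human UCH37 enzyme supplied as purified proteasome complex | Schedule: 30 min compound-proteasome preincubation then 25 min substrate reaction, room temperature | Detection: AMC fluorescence from Ub-AMC cleavage, excitation 355 nm, emission 460 nm | Benchmarks: Wells without proteasome as full block, compound-free enzyme plus substrate as uninhibited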
TbMetRS inhib: T. brucei MetRS inhibitors, primary screen, biochemical, luminescence. 360,000 tested, 0.4% active. AID 624268, 2012. methionyl-tRNA synthetase (Trypanosoma brucei brucei). purified T. brucei MetRS, ATP depletion, Kinase-Glo luminescence. inhibition, % at 11.9 µM;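 active means inhibition above a per-plate cutoff of the control wells' mean inhibition plus 3 SD, cut at about 5.5% in these data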
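Test system: purified T. brucei MetRS enzyme. Also added: ATP, methionine and E. coli bulk tRNA substrates. Compound: 11.9 µM single point. Schedule: 15 min enzyme-compound preincubation, 2 h reaction, 10 min detection, 25 °C. Signal: luciferase luminescence of residual ATP, Kinase-Glo. Evaluation: percent inhibition versus plate control medians. Controls: DMSO wells, low control.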
ATG4B inhibitor: ATG4B protease inhibitors, primary screen, biochemical, fluorescence, uHTS. Cysteine protease ATG4B (Homo sapiens), Q9Y4P1. ATG4B cleavage of LC3-PLA2, NBD-HPC fluorescence, 1 h. inhibition, % at 8.33 µM. 340,000 tested, 0.51% active. AID 504462, 2011; in the data active means inhibition above about 40%
Each line names hits and unclear results; the compound was inactive in the other large screens.

Cc1cc(C)c(C)c(OCCOCCN2CCN(C)CC2)c1	none
COc1ccc([N+](=O)[O-])cc1N(CC(O)CN1C(=O)NC(C)(C)C1=O)S(=O)(=O)c1ccc(C)cc1 (stereo not given)	none (no result: UCH37 inh, ATG4B inhibitor)
C=CCN1C(=O)/C(=C/c2ccc(OC(C)=O)c(OCC)c2[N+](=O)[O-])SC1=S	UCH37 inh 42
C[C@H](NC(=O)c1ccc(Cl)cc1)C(=O)OCn1nnc2ccccc2c1=O	none
CN(C)c1ccc(C(=O)c2ccccc2C(=O)O)c(O)c1	UCH37 inh 23
CN(/C=C/C(=C\C=[N+](C)c1ccccc1)OCCCS(=O)(=O)[O-])c1ccccc1	UCH37 inh 20
COc1ccc(NC(=O)Cn2c([N+](=O)[O-])cnc2C)cc1Cl	none
Cc1nc2ccccc2n1CCOc1ccccc1	none
Oc1cccc(CN2CCOCC2)c1O	Rin1-Abl PPI inh 13
CC1(C)Cc2ccccc2C(=O)N1	UCH37 inh 26
Cc1ccc(-n2nc3c(N4CCC(C(=O)NCc5ccccc5C)CC4)nnc(C)c3c2C)cc1	ATG4B inhibitor 54
CC(=O)NC(c1cc(Cl)c2cccnc2c1O)C(C)C (stereo not given)	none
Cc1nc(N2CCc3ccccc3C2)[nH]c(=O)c1CCC(C)C	none
O=C(Cc1c(F)cccc1Cl)Nc1cc(S(=O)(=O)N2CCOCC2)ccc1N1CCCC1	none
COc1ccc(-c2csc(/C(C#N)=C\c3ccc(O)c([N+](=O)[O-])c3)n2)cc1OC	UCH37 inh 21
CCn1c(SCC(=O)NCCOc2ccccc2)nc2ccccc2c1=O	UCH37 inh 28
CN(C)C(=O)C[n+]1ccc(/C=N/O)cc1	none (no result: UCH37 inh)
CCOC(=O)/C(C#N)=C1/C=CN(c2ccccc2)C=N1	UCH37 inh 21
O=C(CN1C(=O)S/C(=C\c2cccs2)C1=O)Nc1ccc(O)c(C(=O)O)c1	UCH37 inh 21
Cc1ccc(C)c(S(=O)(=O)Nc2cc(SCC(=O)O)c(O)c3ccccc23)c1	UCH37 inh 23
O=C1OC(c2ccccc2)Sc2ccccc21 (stereo not given)	ATG4B inhibitor 48
O=C(CNc1cc(S(=O)(=O)N2CCOCC2)ccc1NCC1CCCO1)Nc1ccc(F)c(F)c1 (stereo not given)	TbMetRS inhib 8.5
COc1cccc(C(Nc2ccccc2)c2ccc3ccc(C)nc3c2O)c1 (stereo not given)	none (no result: Rin1-Abl PPI inh, UCH37 inh, ATG4B inhibitor)
CC(C)(C)OC(=O)CNC(=O)c1nc[nH]c1C(=O)N1CCc2ccccc2C1	UCH37 inh 31
Nc1nc(N)c(N=Nc2ccc(S(N)(=O)=O)cc2)c(=O)[nH]1	none (no result: UCH37 inh)
O=C(NC1CCSc2ccccc21)c1cccc(Br)c1 (stereo not given)	none
CCCCCCCCCCCC1=C(O)C(=O)C=C(O)C1=O	none
CO/N=C/c1ccc(N2CCN(C(=O)c3ccc(C)cc3)CC2)c([N+](=O)[O-])c1	TbMetRS inhib 16 (no result: UCH37 inh)
NC(=NCc1ccc2c(c1)OCO2)NC(=O)c1ccccc1	UCH37 inh 24
CC(=O)c1cccc(S(=O)(=O)N2CCC(C(=O)NC3CCCC3)CC2)c1	none
COc1ccc(NC(=O)c2ccc(NC(=O)CN3CCN(c4ccccc4OC)CC3)cc2)cc1	none (no result: UCH37 inh, ATG4B inhibitor)
O=C(CSc1nc(-c2ccccc2)nn1C(=O)c1ccccc1)Nc1cccc([N+](=O)[O-])c1	TbMetRS inhib 18
CC(=O)NC(c1cccs1)c1cc([N+](=O)[O-])c2cccnc2c1O (stereo not given)	Rin1-Abl PPI inh 17, UCH37 inh 20
COC(=O)C1SCC2C(=O)N(Cc3ccc(Cl)cc3)CC(=O)N21 (stereo not given)	none
CCCCCC(=O)Nc1cc(S(=O)(=O)O)cc2cc(S(=O)(=O)O)cc(O)c12	ATG4B inhibitor 43 (no result: UCH37 inh)
COc1cc(/C=C2\S/C(=N/S(=O)(=O)c3ccc(C)cc3)NC2=O)c([N+](=O)[O-])cc1OC	UCH37 inh 20
CC(CCC(C)C(C)(C)C)[C@@H]1CC[C@H]2C3C[C@H](OS(O)(=S)=S)[C@H]4C[C@H](OS(O)(=S)=S)[C@@H](OS(O)(=S)=S)C[C@]4(C)[C@H]3CC[C@]12C (stereo not given in full) (tested in a mixture with another compound)	TbMetRS inhib 16, ATG4B inhibitor 84 (no result: UCH37 inh)
C[n+]1cc(C(=O)N2CCCCC2)ccc1/C=C/c1c[nH]c2ccccc12	UCH37 inh 24
CN(C)CCCOc1ccc(Cl)cc1Br	TbMetRS inhib 5.9
O=C1C(NS(=O)(=O)c2cccs2)=C(N2CCN(c3cccc(C(F)(F)F)c3)CC2)C(=O)c2ccccc21	ATG4B inhibitor 64
O=C(NCc1ccccc1)C(=O)NCC(c1ccco1)N1CCN(c2ccccc2F)CC1 (stereo not given)	Rin1-Abl PPI inh 4.7
COC(=O)c1cccc(NS(=O)(=O)c2cccs2)c1C	none
Cc1ccc(-n2nc3c(N4CCC(C(=O)N5CCCCCC5)CC4)nnc(C)c3c2C)cc1	ATG4B inhibitor 71
O=C1N[C@@H](Cc2ccccc2)COC(=O)[C@H](Cc2ccc(F)cc2)CC/C=C/C[C@H]1CC(=O)N(CCO)Cc1ccccc1	none
O=C1OC(c2cccs2)Sc2ccccc21 (stereo not given)	none (no result: UCH37 inh, ATG4B inhibitor)
CC(NC(=O)Nc1ccccn1)N1C(=O)C2C3C=CC(C3)C2C1=O (stereo not given)	UCH37 inh 23
CCC(CO)Oc1cc(NC(=O)c2ccc(N)cc2)c2ncn(C(C)C)c2c1 (stereo not given)	none
C=CCN1C(=O)c2ccc(C(=O)NCC(=O)Nc3c(C)cc(C)cc3C)cc2C1=O	none
O=C1[C@@H]2Cc3c([nH]c4ccccc34)C(c3ccc(Cl)cc3)N2C(=O)CN1CCO (stereo not given in full)	TbMetRS inhib 6.0
Clc1cc(Br)ccc1OCCOCCN1CCOCC1	UCH37 inh 29
COc1cc(OC)cc(C(=O)NCc2ccc3[nH]c(C)cc3c2)c1	none
O=C(Nc1ccc(Br)cc1)c1cccc(S(=O)(=O)Nc2cnc3ccccc3c2)c1	TbMetRS inhib 65
CCCc1cc(N2CCOCC2)n2nc(C)c(-c3ccccc3)c2n1	none
Cc1ccc(S(=O)(=O)Oc2ccc(/C=N/N=C3/NC(=O)C(CC(=O)O)S3)cc2)cc1[N+](=O)[O-] (stereo not given)	none (no result: UCH37 inh)
CN(C)CCCNC(=O)CCc1nc2ccccc2c(=O)[nH]1	UCH37 inh 20
CN1CCN(C2=C(NS(=O)(=O)c3ccccc3)C(=O)c3ccccc3C2=O)CC1	none
CCOC(=O)[C@@H]1[C@H]2COc3ccc(Br)cc3[C@@H]2N2C(=O)N(c3ccc(F)cc3)C(=O)[C@@]12C	UCH37 inh 20
CCn1cc(CNC(=O)CSc2nc(-c3ccc(OC)c(OC)c3)cc(C(F)(F)F)n2)c(C)n1	none
Clc1cccc(Cl)c1CO/N=C/c1cccs1	none (no result: UCH37 inh)
CN(/C=C/C(=C/C=[N+](C)c1ccccc1)OCCCS(=O)(=O)[O-])c1ccccc1	UCH37 inh 21
